Experimental data: paper PMC6726451 (Science Advances, 2019)
“And” between values parts separate entries of the source, which are not always exact repeats. Identical values can stand only once.

Experiments:
[1] = molecular target: T1, TtClpP (Thermus thermophilus, UniProt Q5SKM8); experiment: TAMRA-FP labeling of TtClpP active-site serines; format: biochemical; conditions: TAMRA-FP 5 μM, TtClpP 1 mg/ml, bortezomib 100 μM
[2] = molecular target: T1, TtClpP; experiment: Isothermal titration calorimetry fitted to the MWC model; format: binding
How it was run: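 TtClpP (10 μM, cell) was titrated with test compound (1.4 mM, syringe) in 50 mM Hepes (pH 7.6) and 50 mM NaCl at 25°, 35° and 45°C. Solutions were degassed. Each run used 19 injections 150 s apart with stirring at 750 rpm, in replicates. Integrated heats were fitted by nonlinear least squares to an MWC model with 14 identical single-site subunits. The fit gave KR, KT, γ, enthalpies and active fraction N.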

[3] = system: MtbClpXP1P2 complex; conditions: in vivo cell screen; cited from earlier work
[4] = molecular target: T1, TtClpP; experiment: Solution-state methyl NMR of Ile-δ1-CH3-labeled TtClpP; format: binding; conditions: 2 mM bortezomib, TtClpP 250 μM, 60°C
How it was run: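 Uniformly 2H,15N-labelled TtClpP carrying Ile-δ1-13CH3 labels, and its S97A mutant, were used. Protein was expressed in D2O and refolded from urea-solubilised inclusion bodies by NiNTA and SEC. Protein (250 μM) was mixed with 2 mM test compound or the DMSO equivalent in 100 mM tris (pH 8.5), 100 mM NaCl and 5% glycerol. 2D SOFAST-methyl-TROSY spectra were recorded at 700 MHz and 60°C, for 10–120 min per sample.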

[5] = system: proteasome; conditions: cited from earlier work
[6] = molecular target: T1, TtClpP; experiment: Dynamic light scattering, hydrodynamic radius of TtClpP; conditions: 5 mM bortezomib; for hydrodynamic radius Rhyd of TtClpP: TtClpP 3 μM
How it was run: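 TtClpP (3 μM) was measured in 100 mM tris (pH 8.5), 100 mM NaCl and 5% glycerol, with no additive or with 5 mM bortezomib added, at 25° or 45°C. Each condition was run in triplicate, three times for each of two TtClpP samples. Hydrodynamic radius is the average of these replicates.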

[7] = molecular target: TtClpP with TtClpX (Thermus thermophilus, UniProt Q5SKM8); experiment: TtClpP peptidase activity in the presence of TtClpX; format: biochemical
How it was run: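 N-terminally truncated TtClpX and TtClpP were expressed in E. coli BL21RIL and purified by NiNTA and SEC. Concentrations are given as hexamer and tetradecamer. TtClpP (0.1 μM complex) was mixed with TtClpX at varying ClpX6/ClpP14 molar ratios in 50 mM Hepes (pH 7.6) and 50 mM NaCl, without or with 10 μM test compound. PKMamc hydrolysis was read at 340/462 nm, at 60°C unless otherwise indicated. The ratio giving half-maximal activation was derived from activation plotted against molar ratio.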

[8] = molecular target: T2, MtbClpP1P2 complex (Mycobacterium tuberculosis, UniProt P9WPC3+P9WPC5); experiment: MtbClpP1P2 peptidase activity; format: biochemical
[9] = molecular target: T1, TtClpP; experiment: FtsZ degradation by TtClpP, SDS-gel electrophoresis; format: biochemical; conditions: 200 μM and 2 mM bortezomib, 37°C, TtClpP 1 μM complex
How it was run: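 Purified intrinsically disordered E. coli FtsZ (20 μM) was incubated at 37°C with TtClpP14 (1 μM) and the stated test-compound concentrations. Aliquots were withdrawn at set time points and resolved on a 15% SDS gel to follow FtsZ loss.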

[10] = molecular target: T1, TtClpP; experiment: MAS solid-state NMR chemical shift perturbations; format: binding; conditions: 10 mM bortezomib, sedimented TtClpP
[11] = molecular target: EcClpP (Escherichia coli, UniProt P0A6G7); experiment: EcClpP peptidase activity, PKMamc degradation; format: biochemical
How it was run: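 Purified E. coli ClpP was mixed in 50 mM Hepes (pH 7.6) and 50 mM NaCl with the fluorogenic tripeptide PKMamc (100 μM working concentration) and test compound, or a matching DMSO volume. AMC release was read at 340-nm excitation and 462-nm emission at defined intervals. An apparent IC50 was derived from peptidase activity.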

[12] = molecular target: T1, TtClpP; experiment: FITC-casein degradation by TtClpP; format: biochemical; conditions: TtClpP 0.1 μM complex
How it was run: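 FITC-casein, passed over a G25 column to remove free fluorescein, was used at 0.15 μM with TtClpP14 (0.1 μM). Test compound was added at a range of concentrations. Fluorescence rise was monitored at 440-nm excitation, 509-nm emission and 495-nm cutoff. Initial degradation rates after temperature equilibration were plotted against compound concentration.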

[13] = molecular target: S97A TtClpP (Thermus thermophilus, UniProt Q5SKM8, S97A); format: binding; conditions: 2 mM bortezomib, S97A TtClpP 250 μM, 60°C
[14] = molecular target: T2, MtbClpP1P2 complex; conditions: cited from earlier work
[15] = molecular target: T1, TtClpP; experiment: TtClpP peptidase activity, PKMamc degradation; format: biochemical; conditions: Fig. 1B
[16] = 35°C, absolute error 0.3 kcal/mol
[17] = 45°C, absolute error 0.3 kcal/mol

For `O=c1oc(Cl)c(Cl)c2ccccc12` [DCC, dichloroisocoumarin], the “TAMRA-FP labeling of TtClpP” value [1] was “reduced the amount of TAMRA bound to ClpP”.

In the case of `CC(C)C[C@H](NC(=O)[C@H](Cc1ccccc1)NC(=O)c1cnccn1)B(O)O` [bortezomib], the “KT, association constant for the tense state” value (“KT, association constant” below) ([2]; 25°C) is reported as “No apparent cooperativity”, the “N, fraction of active or binding-competent protein” value (“N, fraction” below) ([2]; 25°C) is reported as 0.97 and the “ΔHT, binding enthalpy of the T state” value ([2]; 25°C) is reported as “No apparent cooperativity”. The “ΔHγ, conformational enthalpy between R and T conformations” value ([2]; 25°C) was “No apparent cooperativity”, the “γ, equilibrium constant between R and T conformations in the absence of the ligand” value ([2]; 25°C) was “No apparent cooperativity” and the “ΔHR, binding enthalpy of the R state” value ([2]; 25°C, absolute error 0.3 kcal/mol) was -0.5 kcal/mol. The “N, fraction” value ([2]; 35°C) was 0.97, the “ΔHR, binding enthalpy of the R state” value [2, 16] was -0.9 kcal/mol and the “ΔHT, binding enthalpy of the T state” value [2, 16] was -0.1 kcal/mol. For the same compound, the “ΔHγ, conformational enthalpy between R and T conformations” value [2, 16] was -0.3 kcal/mol, the “KT, association constant” value ([2]; 35°C, relative error 30%) was 28000 M⁻¹ and the “γ, equilibrium constant between R and T conformations in the absence of the ligand” value ([2]; 35°C, relative error 30%) was 3.3. For the same compound, the “N, fraction” value ([2]; 45°C) was 1.00, the “ΔHR, binding enthalpy of the R state” value [2, 17] was -1.5 kcal/mol and the “ΔHT, binding enthalpy of the T state” value [2, 17] was -0.3 kcal/mol. For the same compound, the “ΔHγ, conformational enthalpy between R and T conformations” value [2, 17] was -0.2 kcal/mol, the “KR, association constant for the relaxed state” value ([2]; 45°C, relative error 30%) was 65000 M⁻¹ and the “KT, association constant” value ([2]; 45°C, relative error 30%) was 25000 M⁻¹. The Kd ([2]; Kd,R = KR^−1, R state, higher affinity) was 15 µM, the Kd ([2]; Kd,T = KT^−1, T state, lower affinity) was 40 µM and the “free bortezomib concentration at the R↔T crossover point” value ([2]; R and T equally populated, MWC model) was “around 2 μM”. The “effect on GFPssrA degradation by the MtbClpXP1P2 complex” value [3] was “inhibitor of GFPssrA degradation”, the “binding to wild-type TtClpP by spectral changes” value [4] was “unambiguously confirms binding” and the “affinity for the chymotrypsin-like sites of the proteasome” value [5] was “nanomolar affinity”. The “effect on the chymotrypsin site of the proteasome” value [5] was “inhibits efficiently”, the “effect on the trypsin site of the proteasome” value [5] was “paradoxical activation” and the “increase in Rhyd of TtClpP on addition of bortezomib” value [6] was “approximately 8 Å”. The “hydrodynamic radius Rhyd of TtClpP” value ([6]; 25°C) was 6.673 ± 0.192 nm and 6.67 nm, the “hydrodynamic radius Rhyd of TtClpP” value ([6]; 45°C) was 6.702 ± 0.176 nm and the “TAMRA-FP labeling of TtClpP” value [1] was “failed to observe any increase of TAMRA-FP labeling”. For the same compound, the “effect on TtClpP peptidase activity in the presence of ClpX” value ([7]; bortezomib 10 μM, PKM-amc 100 μM) was “acted as an inhibitor”, the “ClpX6/ClpP14 ratio at half-maximal peptidase activity” value ([7]; bortezomib-loaded TtClpP, bortezomib 10 μM) was 2.4 ± 0.3 and 2.4 and the “TtClpX6 concentration at half-maximal activation” value ([7]; in the presence of bortezomib, ratio 2.4) was 120 nM. The “effect on MtbClpP1P2 peptidase activity” value [8] was “could also activate the peptidase activity of the MtbClpP1P2 complex”, the “FtsZ degradation by TtClpP” value [9] was “degradation of FtsZ was observed” and the “chemical shift perturbations on addition of bortezomib” value [10] was “bortezomib interacts with the active site”. The IC50 [11] was 1.6 µM, the “concentration dependence of FITC-casein degradation activation” value [12] was “linear and no reduction of the activation was observed up to 100 μM” and the “effect on FITC-casein degradation” value ([12]; FITC-casein 0.15 μM) was “a striking activation was observed”. The “spectral changes of the S97A mutant” value [13] was “no spectral changes were observed”.

In the case of `NC(N)=O` [urea], the “TAMRA-FP labeling of TtClpP” value [1] is reported as “reduced the amount of TAMRA bound to ClpP”.

For Bz-LL, the “activation of MtbClpP1P2” value [14] is listed as “most potent of these activators in Mtb” and the “activation of TtClpP peptidase activity compared with bortezomib” value [15] is listed as “capable to activate TtClpP, albeit with lower efficiency”.
